# Source: ChEMBL document CHEMBL2407055, “4-Substituted 2-Hydroxyisoquinoline-1,3(2H,4H)-diones as a Novel Class of HIV-1 Integrase Inhibitors” (ACS Med Chem Lett, 2013)
# Experiments:
# [1] = target: T1, Human immunodeficiency virus type 1 integrase (Human immunodeficiency virus 1, UniProt Q7ZJM1); test: Inhibition of strand transfer activity of HIV1 integrase using pre-cleaved oligonucleotide as substrate after 1 hr by ELISA
# [2] = system: Human immunodeficiency virus 1; test: Antiviral activity against HIV1 3B infected in human MT4 cells assessed as inhibition of virus-induced cytopathic effect by MTT assay; type: functional, organism-based; conditions: Human immunodeficiency virus 1, 3B
# Procedure, shortened: (§1)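 Anti-HIV-1 activity was measured in MT-4 cells. EC50 is the concentration that cuts HIV-1-induced cytopathic effect by 50%. CC50 is the concentration that lowers MT-4 cell viability by 50%. The therapeutic index is CC50/EC50.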
# [3] = target: T1, Human immunodeficiency virus type 1 integrase; test: Inhibition of HIV1 integrase overall inhibition using 5'-digoxigenin-labeled 5'-GACCCTTTTAGTCAGTGTGGAAAATCTCTAGCAGT-3' as substrate after 1 hr by ELISA
# [4] = Cytotoxicity against human MT4 cells by MTT assay; type: cell-based; procedure, shortened: as §1
# [5] = Therapeutic index, ratio of CC50 for human MT4 cells to EC50 for HIV1 3B; type: cell-based; conditions: read-out: Ratio CC50/EC50; procedure, shortened: as §1
# [6] = target: Human immunodeficiency virus type 1 integrase (Human immunodeficiency virus 1) (UniProt Q7ZJM1); test: Ratio of IC50 for strand transfer activity of HIV1 integrase to IC50 for HIV1 integrase overall inhibition
# [7] = target: T1, Human immunodeficiency virus type 1 integrase; test: Inhibition of 3'-processing activity of HIV1 integrase using 32P-5'-TGTGGAAAATCTCTAGCAGT-3' and 5'-ACTGCTAGAGATTTTCCACA-3' as substrate after 1 hr by ELISA
# [8] = target: Human immunodeficiency virus type 1 reverse transcriptase (Human immunodeficiency virus 1, UniProt Q72547); test: Inhibition of HIV1 recombinant reverse transcriptase RNase H activity after 10 mins
# Procedure, shortened: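 In vitro assay of RT-associated RNase H function. IC50 is the concentration giving 50% inhibition of RNase H activity.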
# [9] = Protein binding in human plasma; type: ADME, cell-free; conditions: read-out: PPB
# [10] = n-octanol-PBS partition coefficient, log D of the compound at pH 7.4; type: physicochemical
# [11] = target: T1, Human immunodeficiency virus type 1 integrase; test: Inhibition of HIV1 integrase binding to LEDGF
# [12] = Aqueous solubility of the compound in PBS at pH 7.4; type: physicochemical
# T1 sequence (Q7ZJM1 whole entry): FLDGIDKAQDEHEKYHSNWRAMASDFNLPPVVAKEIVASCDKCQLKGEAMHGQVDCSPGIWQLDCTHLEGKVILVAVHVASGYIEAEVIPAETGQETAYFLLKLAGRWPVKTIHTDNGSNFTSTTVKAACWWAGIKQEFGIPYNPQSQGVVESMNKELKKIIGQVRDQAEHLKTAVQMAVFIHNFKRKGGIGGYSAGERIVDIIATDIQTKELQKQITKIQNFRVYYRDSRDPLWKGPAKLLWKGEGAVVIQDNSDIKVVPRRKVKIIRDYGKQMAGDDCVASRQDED
# Chain of Human immunodeficiency virus type 1 integrase (Human immunodeficiency virus 1) (Q7ZJM1 as listed by the source): as the sequence (Q7ZJM1 whole entry) above
Structure (SMILES),IC50 [1] [nM],EC50 [2] [nM],IC50 [3] [nM],CC50 [4] [nM],selectivity ratio [5],Ratio IC50 [6],IC50 [7] [nM],IC50 [8] [nM],fraction unbound [9],logD [10],IC50 [11] [nM],solubility [12] [µM]
CN(C(=O)C1C(=O)N(O)C(=O)c2ccccc21)c1ccccc1 (stereo not given),5600,> 107000,5210,107000,–,–,–,–,–,–,–,–
COc1ccc(CNC(=O)C2C(=O)N(O)C(=O)c3ccccc32)cc1OC (stereo not given),307,> 125000,235,125000,–,–,–,–,–,–,–,–
O=C(Nc1ccccc1)C1C(=O)N(O)C(=O)c2ccccc21 (stereo not given),730,4950,310,106000,21.3,–,–,–,–,–,–,–
O=C1NC(=O)C(C(=O)NCc2ccc(F)cc2)c2ccccc21 (stereo not given),79000,> 250000,199000,> 250000,–,–,–,–,–,–,–,–
COc1ccc(NC(=O)C2C(=O)N(O)C(=O)c3ccccc32)cc1Cl (stereo not given),277,3340,20,12300,3.7,10,1580,16600,–,–,–,–
COc1ccc(CCNC(=O)C2C(=O)N(O)C(=O)c3ccccc32)cc1OC (stereo not given),126,70800,495,> 125000,> 1.8,–,–,3850,–,–,–,–
COc1ccc(CNC(=O)C2C(=O)N(O)C(=O)c3ccccc32)c(OC)c1 (stereo not given),254,9240,35,60400,6.5,10,–,630,–,–,–,–
Cc1nnc(C(=O)NC(C)(C)c2nc(C(=O)NCc3ccc(F)cc3)c(O)c(=O)n2C)o1,–,–,–,> 8000,–,–,–,–,–,–,–,–
O=C(NCc1ccc(O)c(O)c1)C1C(=O)N(O)C(=O)c2ccccc21 (stereo not given),258,> 11000,205,11000,–,–,–,900,–,–,–,–
O=C(NCCc1ccc(O)c(O)c1)C1C(=O)N(O)C(=O)c2ccccc21 (stereo not given),296,> 63000,673,63000,–,–,–,130,–,–,–,–
O=C(NCc1ccccc1)C1C(=O)N(O)C(=O)c2ccccc21 (stereo not given),30,3120,80,130000,41.7,–,–,–,–,–,–,–
O=C(Nc1cccc(F)c1)C1C(=O)N(O)C(=O)c2ccccc21 (stereo not given),110,2470,10,64000,25.9,10,–,7310,–,–,–,–
O=C(NCc1ccc(O)cc1O)C1C(=O)N(O)C(=O)c2ccccc21 (stereo not given),572,7940,35,> 125000,> 16,10,2350,520,–,–,–,–
O=C(NCc1ccc(F)cc1)C1C(=O)N(O)C(=O)c2ccccc21 (stereo not given),99,2340,56,202000,86.3,–,60,360,0.001,0.56,> 100000,190
Cc1ccc(CNC(=O)C2C(=O)N(O)C(=O)c3ccccc32)cc1 (stereo not given),84,5700,76,> 125000,> 22,–,–,14000,–,–,–,–
CN1C(=O)c2ccccc2C(C(=O)NCc2ccc(F)cc2)C1=O (stereo not given),> 250000,> 250000,> 250000,> 250000,–,–,–,–,–,–,–,–
O=C(NCCc1ccc(F)cc1)C1C(=O)N(O)C(=O)c2ccccc21 (stereo not given),200,5080,30,124000,24,–,–,–,–,–,–,–
O=C(Nc1ccc(F)cc1)C1C(=O)N(O)C(=O)c2ccccc21 (stereo not given),1120,1750,800,114000,65.4,–,–,–,–,–,–,–
COc1ccc(CNC(=O)C2C(=O)N(O)C(=O)c3ccccc32)cc1 (stereo not given),1030,17600,1190,118000,6.7,–,–,–,–,–,–,–
